The nature of assay [1]: Her2 expression decrease, cell viability multiplex – SKBR3 breast tumor cells, AlphaScreen, ATP viability, primary screen (AID 461;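 active = Her2 level under about 52% in both replicate screens, with viability over 70% of control, limit read from the data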;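 for Her2 level: lower value means less Her2 protein in the cells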;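 for viability: percent of carrier control wells set as 100% viability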). Conditions: SKBR3 Her2 protein level, 18-24 h, measured here: SKBR3 viability, ATP luminescence, at 10 µM. (Alpha assays give light when donor and acceptor beads are brought close together.)
Assay [2] concerns the target Receptor tyrosine-protein kinase erbB-2 (Homo sapiens) (UniProt P04626). The assay is described as above. Particulars: 18-24 h, at 10 µM, stronger effect = lower value.
The nature of assay [3]: reduced viability of SK-BR-3 breast cancer cells – cell-based, 24 h, human, pilot screen (AID 572;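 active = viability at or below 10% of carrier control in both of two separate runs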;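 note: compound exposure lasted between 18 and 24 h rather than exactly 24 h; 100% = carrier-treated control wells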). Conditions: SK-BR-3 viability, CellTiter-Glo luminescence, at 10 µM, stronger effect = lower value. Background: ATP-based viability assays read luminescence as a measure of living cells.
Assay [4] in a line: HUVEC growth inhibition – cell-based, human, primary screen (AID 575;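 active = viability at or below 30% in both replicate assays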;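 note: 100% = median of untreated cell wells with 0.1% DMSO on each plate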). Particulars: HUVEC proliferation, CellTiter-Glo luminescence, 72 h; at 10 µM; stronger effect = lower value. The procedure, abridged: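 Assay system: primary human umbilical vein endothelial cells / Buffer or medium: endothelial basal medium with 2% FBS plus growth supplements / Compound dosing: one dose, 10 µM final, 0.1% DMSO / Timing: 72 h treatment at 37 °C / Signal: CTG luminescence / Benchmarks: 32 DMSO-only cell-control wells (high), 32 MePR drug-control wells (low) per plate / Plate: collagen-coated 384-well format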

Assay [5] is described as follows: H69AR cell proliferation blockers – human, duplicate replicates, primary screen (AID 580).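 Note: 100% = mean luminescence of untreated wells and 0% = no signal.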 Conditions: H69AR lung tumor cells viability, ATP luminescence, 72 h; at 10 µM; stronger effect = lower value.
The nature of assay [6]: MRP1 drug-resistance reversers in H69AR cells – cell-based, doxorubicin co-treatment, pilot screen (AID 601;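 active = viability loss from added drug above about 55%, and viability with drug at most 40%, in both replicates, limit read from the data, passing the limit was not always enough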). Conditions: CellTiter-Glo, 72 h, at 10 µM; for differential viability (reversal): stronger effect = higher value.
Assay [7] can be described thus: yeast transport mutant growth inhibition pilot in 384-well plates, post-Golgi transport modulator project (AID 636; in the data active = inhibition above about 31%). Particulars: absorbance 615 nm, about 18 h, stronger effect = higher value.
Assay [8] can be described thus: growth suppression of yeast trafficking mutant, preliminary HTS, modulators of trafficking downstream of Golgi apparatus project, 1536-format plate, OD 615 nm (AID 637; in the data active = inhibition above about 30%). Conditions: yeast transport mutant growth, absorbance 615 nm, 18 h; stronger effect = higher value.
Setting [9] is: H69AR cells + 2 uM doxorubicin, measured here: viability with 2 uM doxorubicin, stronger effect = lower value.
Setting [10] is: H69AR cells, compound alone cytotoxicity.

Each structure is given as a SMILES string. Active and inactive are the calls of the source.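 Rule for the calls, unless noted: active = viability at or under a set limit in both replicates, limit being median viability minus 3 SD (cut at about 48% in these data, passing the limit was not always enough); inconclusive = at or under the limit in just one replicate; inactive = at or above the limit in both replicates.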

The results in this text go back to PubChem BioAssay.

What is called viability is a read-out of living cells in per cent, often relative to untreated cells. Usually inhibition stands for the drop in the measured response relative to a control, in per cent.

Sequence of Receptor tyrosine-protein kinase erbB-2 (Homo sapiens) (P04626 whole entry, looked up): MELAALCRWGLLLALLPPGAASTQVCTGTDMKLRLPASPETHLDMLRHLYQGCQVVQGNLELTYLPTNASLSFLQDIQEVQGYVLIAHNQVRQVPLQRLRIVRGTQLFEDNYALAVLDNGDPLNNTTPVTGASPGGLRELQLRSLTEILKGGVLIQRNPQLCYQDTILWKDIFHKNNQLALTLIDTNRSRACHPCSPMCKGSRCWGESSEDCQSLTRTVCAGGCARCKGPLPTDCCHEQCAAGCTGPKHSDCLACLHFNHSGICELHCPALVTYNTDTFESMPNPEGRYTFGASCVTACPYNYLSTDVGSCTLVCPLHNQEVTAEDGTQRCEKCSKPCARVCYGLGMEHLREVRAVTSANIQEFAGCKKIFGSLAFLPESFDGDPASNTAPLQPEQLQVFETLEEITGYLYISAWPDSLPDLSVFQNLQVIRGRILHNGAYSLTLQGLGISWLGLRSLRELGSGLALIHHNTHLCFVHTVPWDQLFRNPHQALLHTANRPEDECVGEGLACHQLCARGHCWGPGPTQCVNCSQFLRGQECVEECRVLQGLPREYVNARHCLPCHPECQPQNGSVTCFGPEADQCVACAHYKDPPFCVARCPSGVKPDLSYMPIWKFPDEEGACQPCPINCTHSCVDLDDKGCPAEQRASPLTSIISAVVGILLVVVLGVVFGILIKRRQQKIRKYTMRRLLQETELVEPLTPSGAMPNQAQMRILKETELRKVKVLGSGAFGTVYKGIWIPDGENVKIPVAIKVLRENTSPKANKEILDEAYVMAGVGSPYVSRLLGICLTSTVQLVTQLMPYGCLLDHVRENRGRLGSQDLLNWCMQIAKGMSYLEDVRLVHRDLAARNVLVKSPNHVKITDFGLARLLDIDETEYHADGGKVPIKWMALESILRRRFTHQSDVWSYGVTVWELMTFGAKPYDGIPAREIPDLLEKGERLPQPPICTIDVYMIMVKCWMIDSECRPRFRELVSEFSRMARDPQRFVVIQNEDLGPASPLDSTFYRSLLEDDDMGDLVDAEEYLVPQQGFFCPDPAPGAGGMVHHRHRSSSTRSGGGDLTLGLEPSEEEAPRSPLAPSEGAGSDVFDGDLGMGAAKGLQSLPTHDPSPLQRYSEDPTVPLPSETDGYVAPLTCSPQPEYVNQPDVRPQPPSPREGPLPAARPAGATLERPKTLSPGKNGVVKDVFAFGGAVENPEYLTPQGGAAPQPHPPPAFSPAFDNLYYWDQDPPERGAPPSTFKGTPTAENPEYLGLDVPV

For the compound `COC(=O)c1c(N)nc(C)n1-c1ccc(OC)cc1`, the viability was 86.5% in assay [1]; 86.5% (inactive) in assay [3]; 95.9% (inactive) in assay [4]; 96.1% (inactive) in assay [5]; 91.5% in assay [6] (setting [9]); 96.1% in assay [6] (setting [10]). In addition, the Her2 level in assay [2] is 91% (inactive). The differential viability (reversal) in assay [6] (H69AR cells + 2 uM doxorubicin) was 4.61% (inactive). Also, the inhibition in assay [7] is -3.33% (inactive); in assay [8] it was -3.77% (inactive).

Turning to `CCCn1c(=O)c2ccccc2n2c(SCc3cc(=O)n4ccsc4n3)nnc12`, the viability was 79.5% in assay [1]; 79.5% (inactive) in assay [3]; 104% (inactive) in assay [4]; 82.1% (inactive) in assay [5]; 67.6% in assay [6] (setting [9]); 82.1% in assay [6] (setting [10]). The Her2 level in assay [2] is 90.5% (inactive). The differential viability (reversal) in assay [6] (H69AR cells + 2 uM doxorubicin) is 14.6% (inactive). In addition, the inhibition is -1.18% (inactive) in assay [7] and -12.1% (inactive) in assay [8].

For `O=C(c1ccco1)N1CCN(S(=O)(=O)c2ccc3c(c2)CCN3C(=O)C2CCC2)CC1`, the viability was 81.5% in assay [1]; 81.5% (inactive) in assay [3]; 101% (inactive) in assay [4]; 95.6% (inactive) in assay [5]; 83.9% in assay [6] (setting [9]); 95.6% in assay [6] (setting [10]). Further, the Her2 level in assay [2] was 130% (inactive). Moreover, the differential viability (reversal) in assay [6] (H69AR cells + 2 uM doxorubicin) was 11.7% (inactive). Moreover, the values for the inhibition in assay [7] and in assay [8] were -1.71% (inactive) and -6.5% (inactive), respectively.

Consider `CCOC(=O)C1CCN(Cc2c(O)ccc3ccccc23)CC1`, for which the viability in assay [1] is 126%; in assay [3], 126% (inactive); in assay [4], 83.6% (inactive); in assay [5], 98.2% (inactive); in assay [6] (setting [9]) it was 92.6%; in assay [6] (setting [10]), 98.2%. The Her2 level in assay [2] is 115% (inactive). For the same compound, the differential viability (reversal) in assay [6] (H69AR cells + 2 uM doxorubicin) was 5.58% (inactive). The values for the inhibition in assay [7] and in assay [8] were -7.67% (inactive) and 5.4% (inactive), respectively.

For the compound `CCOc1ccc(N(CC(=O)NC2CCCC2)S(=O)(=O)c2c(C)[nH]c(=O)[nH]c2=O)cc1`, the viability in assay [1] is 87%; in assay [3], 87% (inactive); in assay [4] it was 96.4% (inactive); in assay [5] it was 101% (inactive); in assay [6] (setting [9]), 83.4%; in assay [6] (setting [10]), 101%. Also, the Her2 level in assay [2] was 104% (inactive). Also, the differential viability (reversal) in assay [6] (H69AR cells + 2 uM doxorubicin) is 17.2% (inactive). The inhibition is 0.4% (inactive) in assay [7] and -3.28% (inactive) in assay [8].

Turning to `Cc1ccc(-c2cc(C(=O)N3CCCC3)no2)cc1`, the viability was 93.5% in assay [1]; 93.5% (inactive) in assay [3]; 96% (inactive) in assay [4]; 95.1% (inactive) in assay [5]; 93.1% in assay [6] (setting [9]); 95.1% in assay [6] (setting [10]). Moreover, the Her2 level in assay [2] was 106% (inactive). Further, the differential viability (reversal) in assay [6] (H69AR cells + 2 uM doxorubicin) is 2% (inactive). The figures for the inhibition in assay [7] and in assay [8] were -2.11% (inactive) and -5.16% (inactive), respectively.

In the case of `CCN(CC)c1ccc(NC(=O)c2[nH]c(C)c(C(C)=O)c2C)c(C)c1`, the viability in assay [1] was 92.5%; in assay [3] it was 92.5% (inactive); in assay [4], 93.1% (inactive); in assay [5], 74.8% (inactive); in assay [6] (setting [9]), 75.9%; in assay [6] (setting [10]), 74.8%. In addition, the Her2 level in assay [2] was 91% (inactive). In addition, the differential viability (reversal) in assay [6] (H69AR cells + 2 uM doxorubicin) was -1.04% (inactive). Also, the inhibition is -0.39% (inactive) in assay [7] and -8.06% (inactive) in assay [8].

As for `Cc1ccc(Nc2nc(CSc3nnnn3C)cs2)cc1`, the viability in assay [1] was 101%; in assay [3] it was 101% (inactive); in assay [4] it was 95.3% (inactive); in assay [5], 113% (inactive); in assay [6] (setting [9]) it was 87.4%; in assay [6] (setting [10]) it was 113%. Besides, in assay [2], the Her2 level was 96% (inactive). Also, the differential viability (reversal) in assay [6] (H69AR cells + 2 uM doxorubicin) was 25.7% (inactive). The inhibition is -7.24% (inactive) in assay [7] and -1.45% (inactive) in assay [8].

Take `Cc1ccc(C(=O)C2COC(=O)C2)cc1` (stereo not given): the viability in assay [1] is 109%; in assay [3] it was 109% (inactive); in assay [4], 95.7% (inactive); in assay [5] it was 85.3% (inactive); in assay [6] (setting [9]), 82.2%; in assay [6] (setting [10]), 85.3%. The Her2 level in assay [2] is 80.5% (inactive). Further, in assay [6] (H69AR cells + 2 uM doxorubicin), the differential viability (reversal) is 3.12% (inactive). Moreover, the inhibition in assay [7] was -1.97% (inactive); in assay [8] it was -4.84% (inactive).

Take `CCOc1cc(C)c(Cl)cc1S(=O)(=O)N(C)C`: the viability is 106% in assay [1]; 106% (inactive) in assay [3]; 103% (inactive) in assay [4]; 95.4% (inactive) in assay [5]; 86.6% in assay [6] (setting [9]); 95.4% in assay [6] (setting [10]). Moreover, in assay [2], the Her2 level is 90.5% (inactive). Moreover, the differential viability (reversal) in assay [6] (H69AR cells + 2 uM doxorubicin) is 8.76% (inactive). For the same compound, the figures for the inhibition in assay [7] and in assay [8] were -3.03% (inactive) and -2.1% (inactive), respectively.

For `Cc1cc(C)nc(N2CCC(C(=O)NC3CCCCCC3)CC2)n1`, the viability was 92.5% in assay [1]; 92.5% (inactive) in assay [3]; 111% (inactive) in assay [4]; 96.1% (inactive) in assay [5]; 94.5% in assay [6] (setting [9]); 96.1% in assay [6] (setting [10]). In assay [2], the Her2 level is 99% (inactive). For the same compound, in assay [6] (H69AR cells + 2 uM doxorubicin), the differential viability (reversal) is 1.6% (inactive). Further, the figures for the inhibition in assay [7] and in assay [8] were -4.8% (inactive) and 1.13% (inactive), respectively.

For `CC1N=C2c3ccccc3N=C(SCc3cc(=O)n4cc(Cl)ccc4n3)N2C1=O` (stereo not given), the viability is 78.5% in assay [1]; 78.5% (inactive) in assay [3]; 79.4% (inactive) in assay [4]; 76.1% (inactive) in assay [5]; 85.6% in assay [6] (setting [9]); 76.1% in assay [6] (setting [10]). The Her2 level in assay [2] was 92.5% (inactive). Also, the differential viability (reversal) in assay [6] (H69AR cells + 2 uM doxorubicin) is -9.46% (inactive). Further, the inhibition in assay [7] is -4.87% (inactive); in assay [8], -0.48% (inactive).

Consider `CC1=C(c2ccc(Cl)cc2)[N+](=O)C(C)(C)N1[O-]`, for which the viability in assay [1] is 99.5%; in assay [3], 99.5% (inactive); in assay [4] it was 110% (inactive); in assay [5], 89.6% (inactive); in assay [6] (setting [9]), 93.8%; in assay [6] (setting [10]), 89.6%. Also, the Her2 level in assay [2] was 95.5% (inactive). In addition, the differential viability (reversal) in assay [6] (H69AR cells + 2 uM doxorubicin) is -4.19% (inactive). The figures for the inhibition in assay [7] and in assay [8] were -4.52% (inactive) and -10.2% (inactive), respectively.

On to `CC(C)Cc1cc(C(=O)Nc2c(F)cc(F)cc2Br)no1`, for which the viability was 88.5% in assay [1]; 88.5% (inactive) in assay [3]; 107% (inactive) in assay [4]; 113% (inactive) in assay [5]; 82.8% in assay [6] (setting [9]); 113% in assay [6] (setting [10]). The Her2 level in assay [2] was 106% (inactive). Also, the differential viability (reversal) in assay [6] (H69AR cells + 2 uM doxorubicin) is 30% (inactive). The values for the inhibition in assay [7] and in assay [8] were 0.64% (inactive) and -4.33% (inactive), respectively.

As to `CC1Oc2ccccc2N(CC(=O)N(Cc2ccccc2)Cc2ccccn2)C1=O` (stereo not given), the viability in assay [1] was 108%; in assay [3], 108% (inactive); in assay [4] it was 110% (inactive); in assay [5] it was 88.6% (inactive); in assay [6] (setting [9]) it was 90.1%; in assay [6] (setting [10]), 88.6%. For the same compound, the Her2 level in assay [2] was 100% (inactive). Also, in assay [6] (H69AR cells + 2 uM doxorubicin), the differential viability (reversal) is -1.47% (inactive). Further, the inhibition in assay [7] was -5.54% (inactive); in assay [8], -10% (inactive).
